Source: PubChem (The Scripps Research Institute Molecular Screening Center)
SIAE primary: human SIAE inhibitors, primary screen, biochemical, fluorescence polarization, FP-Rh probe, 1536-well HTS; Sialate O-acetylesterase (Homo sapiens), Q9HAT2; SIAE FP-Rh probe binding; inhibition, % at 9.66 µM; 370,000 compounds, 0.69% hits;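 active means inhibition above a cutoff: mean of compounds within the control limits plus 3 SD of those, cut at about 17% in these data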
Target sequence (Q9HAT2 whole entry, looked up): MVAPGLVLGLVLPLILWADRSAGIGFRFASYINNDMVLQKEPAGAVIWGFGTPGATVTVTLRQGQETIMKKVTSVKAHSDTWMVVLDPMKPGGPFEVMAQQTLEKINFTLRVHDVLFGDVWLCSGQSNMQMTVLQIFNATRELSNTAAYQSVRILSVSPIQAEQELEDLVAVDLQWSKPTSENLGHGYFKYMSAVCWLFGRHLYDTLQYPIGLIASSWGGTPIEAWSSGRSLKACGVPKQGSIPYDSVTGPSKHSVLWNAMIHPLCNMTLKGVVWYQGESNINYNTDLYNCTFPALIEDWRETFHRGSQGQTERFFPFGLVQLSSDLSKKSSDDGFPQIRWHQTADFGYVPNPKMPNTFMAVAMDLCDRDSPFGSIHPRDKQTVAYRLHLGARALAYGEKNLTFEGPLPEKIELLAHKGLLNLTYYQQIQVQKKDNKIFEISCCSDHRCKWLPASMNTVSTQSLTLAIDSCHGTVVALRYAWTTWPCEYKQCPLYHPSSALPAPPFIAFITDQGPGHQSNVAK
HTRA1 inh: HTRA1 serine protease inhibitors, primary screen, biochemical, fluorescence polarization, HTS; recombinant HTRA1, FP-rhodamine activity-based probe; inhibition, % at 5.96 µM; Q92743; AID 504803, 2011; 340,000 compounds, 0.5% hits; in the data active means inhibition above about 36%
TDP2 inh: human TDP2 enzyme inhibitors, primary screen, biochemical, epi absorbance, recombinant enzyme; Tyrosyl-DNA phosphodiesterase 2 (Homo sapiens), O95551; T5PNP hydrolysis, p-nitrophenol absorbance 415 nm; inhibition, % at 12.8 µM; 370,000 compounds, 0.34% hits; AID 720702, 2013;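 active means inhibition above the mean of all tested compounds plus 3 SD, set per campaign, cut at about 25% in these data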
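Test system: human TDP2 enzyme; Input: 120 nM TDP2 per well; Buffer or medium: Mg2+-containing Tris-HCl buffer, pH 7.5; Reagent: 5 mM T5PNP; Dosing: 12.8 µM single point, 1% DMSO; Incubation: reaction 2 h, 37 °C; Detection: p-Nitrophenol epi absorbance; Read-out: % inhibition relative to enzyme-containing and enzyme-free wells; Replicates: single well per compound.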
LEDGF integ inh: blockers of LEDGF/p75-dependent integrase strand transfer – biochemical, TR-FRET, high throughput, primary screen; HIV-1 integrase (with human LEDGF/p75); TR-FRET IN-LEDGF/p75 DNA integration, Eu/Cy5; inhibition, % at 3.7 µM; 370,000 compounds, 0.64% hits; AID 743269, 2014;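 active means inhibition above the screen-wide mean plus 3 SD, cut at about 13% in these data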;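 further: signal is the Cy5 over europium emission ratio at 671 and 618 nm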
ABHD4 inh: ABHD4 inhibitors, primary screen, biochemical, fluorescence polarization, mouse; purified mABHD4, FP-Rh probe fluorescence polarization; inhibition, % at 8.92 µM; 370,000 compounds, 0.54% hits; AID 720543, 2013;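 active means inhibition exceeding the mean over every tested compound plus 3 SD, cut at about 30% in these data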
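Assay system: wild-type mouse ABHD4 protein; compound: single nominal dose of 8.92 µM, 0.89% DMSO final; schedule: 45 min + 60 min at 25 °C; measured by: FP readout, ex 525 nm / em 598 nm; evaluation: % inhibition of FP-Rh probe binding versus controls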
TCR-CD3 inh: inhibitors of human TCR-CD3 interaction, primary screen, biochemical, fluorescence, TAMRA-labeled TCR probe. T-cell receptor (TCR). inhibition, % at 9.4 µM. 360,000 compounds, 0.37% hits. AID 651800, 2012; in the data active means inhibition above about 19%;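 further: recombinant mutant TCR 2C K166C tagged with TAMRA read by polarization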
SIAE inh conf: human SIAE inhibitors, retest, confirmation, biochemical, fluorescence polarization, FP-Rh probe, triplicate. shares compounds with SIAE primary. SIAE FP-Rh activity-based probe. inhibition, % at 9.66 µM. 2,300 compounds, 13% hits. AID 1117263, 2014;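 active means mean inhibition of the replicates above the hit cutoff set in the primary screen, cut at about 17% in these data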;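 further: inhibitors lower polarization as more probe stays unbound to SIAE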
Each line names hits and unclear results; the compound was inactive in the other large screens (follow-up assays come after a bar, where shown). This is a sample that favours compounds with a hit; in the whole collection about 2.2% have one here.

COc1ccc(S(=O)(=O)NC(C)C(=O)NCc2ccco2)cc1OC (configuration not stated)	none
COC(=O)C(N)Cc1ccc(O)cc1 (configuration not stated)	none
CC(=O)Nc1ccc(C(=O)OCC(=O)Nc2ccccc2Sc2ccccc2)cc1	none
Cc1cccc(C(=O)NCC(=O)NCC(c2ccco2)N2CCCCC2)c1 (configuration not stated)	SIAE primary 18 | SIAE inh conf inactive
COc1ccc(OC)c(C(=O)CN2CCN(S(=O)(=O)c3ccc(Br)cc3)CC2)c1	none
CCOC(=O)[C@]12CCCC=C1N(Cc1ccccc1)C(=O)[C@H](CC(=O)NCc1ccccc1)C2	none (no result: HTRA1 inh)
C(#CC1=CCCCC1)CNCC1CC1	none (no result: HTRA1 inh, TCR-CD3 inh)
COc1ccc(NC(=O)n2ncc3c(C)cccc32)cc1OC	SIAE primary 17 | SIAE inh conf inactive
CC(NC(=O)C1CCN(c2nnc(N3CCCC3=O)s2)CC1)c1ccccc1 (configuration not stated)	none
CC(C)N(C)S(=O)(=O)c1ccc(NC(=O)C2=COCCO2)cc1	none
COc1ccc(C(=O)C[n+]2ccccc2/C=N/O)cc1	SIAE primary 18 | SIAE inh conf inactive
Cc1c(/C=N/O)c2ccccn2c1C(=O)c1ccc(F)cc1	SIAE primary 17 | SIAE inh conf inactive
CCC(=O)c1c(CC)c2n3c1CC[C@H]3CCC2	SIAE primary 17 | SIAE inh conf inactive
Oc1nc(Nc2cccc(Cl)c2)sc1/C=C1\C=Nc2ccccc21	SIAE primary 26 | SIAE inh conf inactive
CCN(CC)C(=O)c1ccc2c(c1)NC(=O)C(C)(C)O2	none (no result: HTRA1 inh, TCR-CD3 inh)
COC(=O)C1=C(C)NC(C)=C(C(=O)OC)C1c1cc2cc(C)ccc2[nH]c1=O	none
CNC(=O)c1cc(Cl)c(OC)c(OC)c1	none
CN(C)C(=O)c1cnc(Cc2c[nH]c3ccccc23)c(I)c1	SIAE primary 18 (no result: HTRA1 inh) | SIAE inh conf inactive
Oc1ccccc1C=NNC(=S)NN=Cc1ccccc1O	SIAE primary 42 | SIAE inh conf 52
O=C(Nc1scc(-c2ccccc2)c1C(=O)O)c1ccccc1Cl	none
CN(C(=O)[C@H]1O[C@@H](n2cnc3c(=O)[nH]c(N)nc32)[C@H](O)[C@@H]1O)C1CCCCC1	SIAE primary 41 (no result: HTRA1 inh) | SIAE inh conf 46
Nc1nc2c(ncn2[C@@H]2O[C@H](C(=O)NC3CCCCC3)[C@@H](O)[C@H]2O)c(=O)[nH]1	SIAE primary 49 (no result: HTRA1 inh) | SIAE inh conf 43
Nc1c(C(=O)NCc2ccccc2)sc2nc(N3CCOCC3)c3c(c12)CCCC3	SIAE primary 19 | SIAE inh conf inactive
O=C(C(=O)N1CCN(C(=O)C2CCCC2)CC1)c1cccc(C(F)(F)F)c1	none (no result: HTRA1 inh)
Cc1ccc(C(=O)O)cc1NC(=O)CSc1nnc(-c2ccccc2F)n1C1CCCCC1	SIAE primary 19 | SIAE inh conf inactive
Cc1ccccc1CN1CCCCC(NC(=O)c2ccccc2)C1=O (configuration not stated)	none (no result: HTRA1 inh, TCR-CD3 inh)
CCC1OC(C(C)C)Cc2[nH][nH]c(=O)c21 (configuration not stated)	SIAE primary 17 (no result: HTRA1 inh) | SIAE inh conf inactive
Cc1ccc(S(=O)(=O)Oc2ccccc2/C=N/NC(N)=S)cc1	none
Cc1ccc(S(=O)(=O)Nc2nc(C)c(NC(=O)Nc3ccc(Cl)cc3Cl)s2)cc1	SIAE primary 34.6 | SIAE inh conf 29.4
C=CC[C@@H](CC(=O)N[C@H](CO)Cc1ccccc1)C(=O)N[C@H](COC(=O)[C@@H](CC=C)Cc1ccc(F)cc1)Cc1c[nH]c2ccccc12	none
Cc1ccc(N2C(=O)C3CCC(C)(C2=O)C3(C)C)cc1 (configuration not stated)	none
CS(=O)(=O)c1ccc(Cl)c(NC(=O)CSC(=S)N2CCCC2)c1	none
Cc1cc(C(=O)CSc2nnc(N)s2)c(C)n1Cc1ccco1	none
COc1ccc(/C=N/NC(=O)c2ccc(O)cc2)cc1CN1CCCc2ccccc21	SIAE primary 26 | SIAE inh conf inactive
CO[C@H]1CN(C)C(=O)c2ccc(NC(=O)C3CCC3)cc2OC[C@H](C)N(CC2CCCCC2)C[C@@H]1C	none (no result: HTRA1 inh)
Cc1ccc(N(C(C)C(=O)N2CCOCC2)S(C)(=O)=O)cc1C (configuration not stated)	none
O=C(OC12CCCN(C1)/C(=C/c1ccccc1)C2)c1ccc(Cl)cc1 (configuration not stated)	none (no result: HTRA1 inh, TCR-CD3 inh)
Cc1ccc(Cn2cc(COC(=O)N3CCOCC3)nn2)cc1	none (no result: HTRA1 inh, TCR-CD3 inh)
CC1CCC/C(=N/NC(=O)c2ccccc2-n2cccc2)C1 (configuration not stated)	SIAE primary 42.4 | SIAE inh conf inactive
O=S1(=O)CCOCC(CO)N1Cc1cccc(Br)c1 (configuration not stated)	none (no result: HTRA1 inh, TCR-CD3 inh)
COc1ccc(Nc2nc(-c3cccc(OC)c3O)nc3ccccc23)cc1	SIAE primary 17.6 | SIAE inh conf inactive
CC(=O)Nc1ccc(OCC(O)Cn2c(C)nc3ccccc32)cc1 (configuration not stated)	SIAE primary 18.6 | SIAE inh conf inactive
CC1=CC(C)(C)N2C(=O)C3(NCCc4c3[nH]c3ccccc43)c3cccc1c32 (configuration not stated)	SIAE primary 17.9 | SIAE inh conf inactive
CC(=O)c1ccc(OCC(=O)NC(=O)NC2CCCC2)cc1	SIAE primary 18.3 | SIAE inh conf inactive
O=C(Nc1ccccc1)c1cccc(C(=O)Nc2ccccc2)n1	none
Cc1ccc(-c2nnc(Nc3ccc(C(=O)N(C)C)cc3)c3ccccc23)cc1S(=O)(=O)NCC1CCCO1 (configuration not stated)	SIAE primary 21 | SIAE inh conf inactive
Cc1ccc(S(=O)(=O)Oc2ccccc2/C=N/N=C(N)N)cc1	SIAE primary 21.4 | SIAE inh conf inactive
O=C(Cn1c(=S)[nH]c2ncccc2c1=O)NCCc1ccccc1	SIAE primary 36 (no result: HTRA1 inh) | SIAE inh conf inactive
O=C(CCNC(=O)c1ccc(Br)cc1)Nc1ncccc1O	SIAE primary 23.5 | SIAE inh conf inactive
C=CC(=O)Nc1cccc(Oc2nc(Nc3ccc(N4CCN(C)CC4)cc3OC)ncc2Cl)c1	SIAE primary 20 (no result: HTRA1 inh) | SIAE inh conf inactive
O=C(O)c1ccccc1OCc1ccccc1Br	none
COc1cc(/C=C2\CC/C(=C\c3cc(OC)c(OC)c(OC)c3)C2=O)cc(OC)c1OC	none
